The results in this text go back to ChEMBL document CHEMBL1144276, “Synthesis and in vitro selective anti-Helicobacter pylori activity of pyrazoline derivatives” (2005).

Holding throughout (format): functional
For test [1], the system named is Helicobacter pylori. Briefly: Minimal inhibitory concentration against 17 strains of Helicobacter pylori. In outline: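 Agar dilution against 16 clinical isolates plus reference strain NCTC 11637 (four metronidazole-resistant). Twofold serial dilutions in Columbia agar with 10% horse serum and 0.25% yeast extract, 128 to 0.0039 µg/mL, plates made fresh. Inoculum: 72 h growth suspended in Wilkins Chalgren broth at 0.5 McFarland, 5 µL multipoint spots; 37 °C, 72 h, microaerobic (10% CO2).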

Test [2] has as its system Helicobacter pylori. Briefly: Minimal inhibitory concentration against metronidazole resistant Helicobacter pylori 8 strain. The gist of the method:
(§1)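 Agar dilution. Columbia agar with 10% horse serum and 0.25% yeast extract holds serial twofold dilutions of compound, 128 to 0.0039 µg/mL, and plates are made on the day of use. Inoculum is 72 h growth suspended in Wilkins Chalgren broth to 0.5 McFarland, applied as 5 µL by multipoint inoculator. Plates are incubated 72 h at 37 °C, microaerobic (10% CO2).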

Test [3] has as its system Helicobacter pylori. Briefly: Minimal inhibitory concentration against metronidazole resistant Helicobacter pylori 19 strain. The gist of the method:
as §1

Test [4] has as its system Helicobacter pylori. Briefly: Minimal inhibitory concentration against metronidazole resistant Helicobacter pylori NCTC 11637 strain. The gist of the method: as §1
Test [5] concerns Helicobacter pylori. Briefly: Minimal inhibitory concentration against metronidazole resistant Helicobacter pylori 20 strain. The gist of the method:
as §1

Converted amounts (≈) assume the structure as drawn.

Usually MIC50 stands for an inhibitory concentration at the 50% level, which refers to growth in some studies and to a panel of isolates in others. The low end stands for higher susceptibility, the high end for lower susceptibility. In general, MIC90 refers to the lowest concentration that inhibits either 90% of growth or 90% of the strains tested, depending on the study. In test [1], `COc1ccccc1C1CC(c2ccc(O)cc2)=NN1C(C)=O` (configuration not stated) had an MIC50 of 8 µg/mL (≈ 25.8 µM) and an MIC90 of 16 µg/mL (≈ 51.6 µM).
In the case of `CC(=O)N1N=C(c2c(O)cccc2O)CC1c1ccc(C)cc1` (configuration not stated), in test [1], the MIC50 stood at 32 µg/mL (≈ 103 µM) and the MIC90 is 128 µg/mL (≈ 412 µM).
In test [1], `CC(=O)N1N=C(c2ccccc2)CC1c1ccc(Cl)cc1` (configuration not stated) registered an MIC50 of 4 µg/mL (≈ 13.4 µM) and an MIC90 of 8 µg/mL (≈ 26.8 µM).
By MIC is commonly meant the smallest concentration in the dilution series that meets the test's criterion for growth inhibition. Higher therefore signals weaker potency. With `Cc1ncc([N+](=O)[O-])n1CCO` [METRONIDAZOLE], the MIC in test [2], in test [3], in test [4] and in test [5] was 64 µg/mL (≈ 374 µM) each time. This compound had an MIC50 in test [1] of 0.5 µg/mL (≈ 2.92 µM). The compound further returned an MIC90 in test [1] of 64 µg/mL (≈ 374 µM).
